Assay results published in ChEMBL document CHEMBL2311425, “Histone deacetylase (HDAC) inhibitors with a novel connecting unit linker region reveal a selectivity profile for HDAC4 and HDAC5 with improved activity against chemoresistant cancer cells” (J Med Chem, 2013).
The source made the active and inactive calls. The calls are words filed in the database; no cut-off is given here.

Experiments:
Histone deacetylase [1] = experiment: Inhibition of HDAC in cisplatin resistant human A2780 cells after 18 hrs by fluorescence assay; assay type: cell-based
Histone deacetylase [2] = experiment: Inhibition of HDAC in human A2780 cells after 18 hrs by fluorescence assay; assay type: cell-based
A2780 [3] = experiment: Cytotoxicity against human A2780 cells after 72 hrs by MTT assay; assay type: functional, cell-based; conditions: A2780, 72 h
[4] = test system: A2780 CisR (Homo sapiens); experiment: cells; conditions: 72 h
Histone deacetylase 11 = molecular target: T1, Histone deacetylase 11 (Homo sapiens, UniProt Q96DB2); experiment: Inhibition of human HDAC11 by fluorescence assay
T1 sequence (Q96DB2 whole entry): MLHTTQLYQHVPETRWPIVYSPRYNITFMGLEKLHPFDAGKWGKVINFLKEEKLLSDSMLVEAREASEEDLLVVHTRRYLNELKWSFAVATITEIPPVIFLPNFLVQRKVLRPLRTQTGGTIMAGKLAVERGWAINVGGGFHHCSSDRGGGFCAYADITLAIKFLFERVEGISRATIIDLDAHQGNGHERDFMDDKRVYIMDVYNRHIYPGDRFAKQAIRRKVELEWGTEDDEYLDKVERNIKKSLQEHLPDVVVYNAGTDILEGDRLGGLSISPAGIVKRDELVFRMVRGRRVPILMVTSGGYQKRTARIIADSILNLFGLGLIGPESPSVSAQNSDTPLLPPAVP

Histone deacetylase 8 = molecular target: T2, Histone deacetylase 8 (Homo sapiens, UniProt Q9BY41); experiment: Inhibition of human HDAC8 by fluorescence assay
T2 sequence (Q9BY41 whole entry): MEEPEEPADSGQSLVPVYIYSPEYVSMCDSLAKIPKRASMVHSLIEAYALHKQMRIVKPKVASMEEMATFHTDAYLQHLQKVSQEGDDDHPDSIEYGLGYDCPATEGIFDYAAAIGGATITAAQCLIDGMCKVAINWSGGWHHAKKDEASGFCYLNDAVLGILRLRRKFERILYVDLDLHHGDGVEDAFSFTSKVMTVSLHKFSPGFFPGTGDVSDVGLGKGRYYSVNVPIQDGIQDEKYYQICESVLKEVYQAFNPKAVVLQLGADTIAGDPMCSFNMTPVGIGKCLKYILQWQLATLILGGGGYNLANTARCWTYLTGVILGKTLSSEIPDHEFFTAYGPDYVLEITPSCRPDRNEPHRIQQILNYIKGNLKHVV

[5] = molecular target: T3, Protein deacetylase HDAC6 (Homo sapiens, UniProt Q9UBN7); experiment: Inhibition of human HDAC6 by fluorescence assay
T3 sequence (Q9UBN7 whole entry): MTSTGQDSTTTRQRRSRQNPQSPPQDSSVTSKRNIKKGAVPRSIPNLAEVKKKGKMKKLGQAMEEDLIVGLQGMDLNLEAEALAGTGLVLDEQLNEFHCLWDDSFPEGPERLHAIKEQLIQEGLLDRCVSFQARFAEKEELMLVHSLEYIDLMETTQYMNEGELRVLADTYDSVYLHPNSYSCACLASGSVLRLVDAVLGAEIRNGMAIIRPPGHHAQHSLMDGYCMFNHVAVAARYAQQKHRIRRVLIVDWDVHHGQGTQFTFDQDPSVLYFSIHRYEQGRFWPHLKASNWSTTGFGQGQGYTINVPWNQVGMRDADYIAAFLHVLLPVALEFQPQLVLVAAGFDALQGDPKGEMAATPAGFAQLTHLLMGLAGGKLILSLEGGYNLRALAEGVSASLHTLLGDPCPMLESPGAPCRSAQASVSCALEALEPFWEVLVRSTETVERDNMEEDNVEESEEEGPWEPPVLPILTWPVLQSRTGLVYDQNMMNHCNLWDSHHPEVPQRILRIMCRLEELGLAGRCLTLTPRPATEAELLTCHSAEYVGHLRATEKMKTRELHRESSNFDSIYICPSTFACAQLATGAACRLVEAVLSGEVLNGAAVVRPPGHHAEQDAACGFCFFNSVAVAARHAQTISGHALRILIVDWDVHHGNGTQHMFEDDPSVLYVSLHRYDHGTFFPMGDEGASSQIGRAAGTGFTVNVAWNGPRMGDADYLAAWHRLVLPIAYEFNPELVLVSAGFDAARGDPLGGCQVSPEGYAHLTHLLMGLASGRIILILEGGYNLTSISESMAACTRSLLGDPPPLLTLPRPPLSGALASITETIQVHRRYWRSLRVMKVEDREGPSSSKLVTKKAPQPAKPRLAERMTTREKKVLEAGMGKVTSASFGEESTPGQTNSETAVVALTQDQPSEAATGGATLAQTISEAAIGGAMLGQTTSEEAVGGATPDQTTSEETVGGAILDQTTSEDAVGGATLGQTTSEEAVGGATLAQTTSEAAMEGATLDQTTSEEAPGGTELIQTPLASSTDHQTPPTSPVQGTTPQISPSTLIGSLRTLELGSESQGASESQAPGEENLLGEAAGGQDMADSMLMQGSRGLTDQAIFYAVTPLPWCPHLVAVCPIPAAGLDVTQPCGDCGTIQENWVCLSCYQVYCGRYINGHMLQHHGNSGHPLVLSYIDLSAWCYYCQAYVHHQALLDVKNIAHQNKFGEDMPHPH

Histone deacetylase 5 = Histone deacetylase 5 (Homo sapiens, UniProt Q9UQL6); experiment: Inhibition of human HDAC5 by fluorescence assay
Chain of Histone deacetylase 5 (Q9UQL6 whole entry): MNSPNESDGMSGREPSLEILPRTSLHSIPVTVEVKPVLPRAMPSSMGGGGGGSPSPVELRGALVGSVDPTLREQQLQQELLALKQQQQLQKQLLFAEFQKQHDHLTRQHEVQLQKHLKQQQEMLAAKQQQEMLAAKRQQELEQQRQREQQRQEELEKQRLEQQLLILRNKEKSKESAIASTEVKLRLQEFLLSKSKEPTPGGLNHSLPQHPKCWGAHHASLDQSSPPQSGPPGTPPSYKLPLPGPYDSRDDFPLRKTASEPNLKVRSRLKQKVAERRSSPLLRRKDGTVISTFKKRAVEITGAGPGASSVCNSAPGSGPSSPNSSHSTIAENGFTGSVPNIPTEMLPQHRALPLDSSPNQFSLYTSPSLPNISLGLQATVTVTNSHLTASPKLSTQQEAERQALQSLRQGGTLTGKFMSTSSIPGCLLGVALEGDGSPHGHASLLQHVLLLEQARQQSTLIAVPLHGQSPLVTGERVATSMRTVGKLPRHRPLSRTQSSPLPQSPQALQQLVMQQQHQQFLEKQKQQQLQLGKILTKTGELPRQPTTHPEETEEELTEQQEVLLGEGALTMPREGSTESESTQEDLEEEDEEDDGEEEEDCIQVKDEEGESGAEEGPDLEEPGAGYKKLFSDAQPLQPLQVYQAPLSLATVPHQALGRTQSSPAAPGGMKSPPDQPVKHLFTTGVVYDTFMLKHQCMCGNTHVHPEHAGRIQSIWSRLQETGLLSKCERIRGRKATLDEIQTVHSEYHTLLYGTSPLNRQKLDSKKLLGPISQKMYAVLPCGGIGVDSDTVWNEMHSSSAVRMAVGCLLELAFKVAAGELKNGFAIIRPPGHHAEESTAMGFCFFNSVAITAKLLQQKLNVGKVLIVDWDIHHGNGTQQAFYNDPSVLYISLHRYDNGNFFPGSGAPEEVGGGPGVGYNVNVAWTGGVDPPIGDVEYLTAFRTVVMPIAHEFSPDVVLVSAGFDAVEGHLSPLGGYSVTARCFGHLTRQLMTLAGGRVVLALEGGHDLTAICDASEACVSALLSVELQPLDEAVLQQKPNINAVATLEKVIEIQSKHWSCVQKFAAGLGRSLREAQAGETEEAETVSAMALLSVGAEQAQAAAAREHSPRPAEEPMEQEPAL

Histone deacetylase 4 = Histone deacetylase 4 (Homo sapiens, UniProt P56524); experiment: Inhibition of human HDAC4 by fluorescence assay
Chain of Histone deacetylase 4 (P56524 whole entry): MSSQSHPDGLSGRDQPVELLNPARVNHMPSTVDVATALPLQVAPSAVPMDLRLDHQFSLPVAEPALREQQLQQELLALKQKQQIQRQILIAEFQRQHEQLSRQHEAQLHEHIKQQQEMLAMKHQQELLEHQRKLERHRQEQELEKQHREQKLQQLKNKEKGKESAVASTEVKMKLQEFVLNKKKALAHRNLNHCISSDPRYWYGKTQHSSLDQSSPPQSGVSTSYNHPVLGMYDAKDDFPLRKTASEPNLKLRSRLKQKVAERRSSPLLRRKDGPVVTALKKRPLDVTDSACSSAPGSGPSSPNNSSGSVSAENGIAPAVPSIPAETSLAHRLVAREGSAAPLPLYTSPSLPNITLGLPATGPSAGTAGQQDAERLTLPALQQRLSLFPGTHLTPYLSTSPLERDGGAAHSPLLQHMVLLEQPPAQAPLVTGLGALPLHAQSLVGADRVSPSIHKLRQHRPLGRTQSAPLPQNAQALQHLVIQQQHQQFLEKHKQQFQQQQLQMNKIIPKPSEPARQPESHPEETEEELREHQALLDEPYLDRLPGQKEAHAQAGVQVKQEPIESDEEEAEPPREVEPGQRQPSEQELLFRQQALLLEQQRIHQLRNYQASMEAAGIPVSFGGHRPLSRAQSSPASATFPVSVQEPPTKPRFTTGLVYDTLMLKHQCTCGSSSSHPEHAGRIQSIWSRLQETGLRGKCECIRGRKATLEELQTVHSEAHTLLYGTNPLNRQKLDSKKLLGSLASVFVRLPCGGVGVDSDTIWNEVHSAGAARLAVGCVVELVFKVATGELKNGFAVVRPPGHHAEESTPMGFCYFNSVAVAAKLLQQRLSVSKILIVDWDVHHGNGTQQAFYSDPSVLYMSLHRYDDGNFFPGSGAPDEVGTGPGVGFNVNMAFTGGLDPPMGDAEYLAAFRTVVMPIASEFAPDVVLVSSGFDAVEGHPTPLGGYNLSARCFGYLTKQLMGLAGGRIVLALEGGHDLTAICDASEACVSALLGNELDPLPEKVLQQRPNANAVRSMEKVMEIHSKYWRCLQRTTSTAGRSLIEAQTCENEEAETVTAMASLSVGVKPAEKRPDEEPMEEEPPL

Histone deacetylase 2 = Histone deacetylase 2 (Homo sapiens, UniProt Q92769); experiment: Inhibition of human HDAC2 by fluorescence assay
Chain of Histone deacetylase 2 (Q92769 whole entry): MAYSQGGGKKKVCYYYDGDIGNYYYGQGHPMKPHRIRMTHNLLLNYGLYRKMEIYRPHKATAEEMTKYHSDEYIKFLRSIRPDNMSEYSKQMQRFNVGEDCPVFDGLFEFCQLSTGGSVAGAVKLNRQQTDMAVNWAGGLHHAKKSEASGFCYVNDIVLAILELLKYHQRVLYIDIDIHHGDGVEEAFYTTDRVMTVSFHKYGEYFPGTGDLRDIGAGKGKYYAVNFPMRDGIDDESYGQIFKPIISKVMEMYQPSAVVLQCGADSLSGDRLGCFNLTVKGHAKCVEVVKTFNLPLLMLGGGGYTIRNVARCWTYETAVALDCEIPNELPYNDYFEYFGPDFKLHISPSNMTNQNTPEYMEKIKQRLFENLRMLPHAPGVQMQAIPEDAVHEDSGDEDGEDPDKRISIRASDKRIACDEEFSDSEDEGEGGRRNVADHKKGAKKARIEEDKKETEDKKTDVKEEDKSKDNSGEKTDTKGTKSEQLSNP

Histone deacetylase 1 = Histone deacetylase 1 (Homo sapiens, UniProt Q13547); experiment: Inhibition of human HDAC1 by fluorescence assay
Chain of Histone deacetylase 1 (Q13547 whole entry): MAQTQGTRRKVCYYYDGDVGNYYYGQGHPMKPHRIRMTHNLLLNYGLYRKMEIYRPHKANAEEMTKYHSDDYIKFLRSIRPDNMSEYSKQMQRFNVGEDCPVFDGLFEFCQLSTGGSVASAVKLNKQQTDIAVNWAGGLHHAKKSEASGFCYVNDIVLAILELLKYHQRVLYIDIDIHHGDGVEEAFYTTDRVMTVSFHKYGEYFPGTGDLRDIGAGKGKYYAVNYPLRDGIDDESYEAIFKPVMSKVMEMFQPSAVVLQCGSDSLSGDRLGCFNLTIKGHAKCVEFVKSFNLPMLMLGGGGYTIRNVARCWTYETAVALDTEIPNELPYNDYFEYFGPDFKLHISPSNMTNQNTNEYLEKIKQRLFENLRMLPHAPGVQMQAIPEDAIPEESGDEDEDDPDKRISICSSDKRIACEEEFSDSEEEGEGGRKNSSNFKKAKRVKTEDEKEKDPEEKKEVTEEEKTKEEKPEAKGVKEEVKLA

Histone deacetylase [6] = experiment: Inhibition of HDAC in cisplatin resistant human KYSE-510 cells after 18 hrs by fluorescence assay; assay type: cell-based
Histone deacetylase [7] = experiment: Inhibition of HDAC in cisplatin sensitive human KYSE-510 cells after 18 hrs by fluorescence assay; assay type: cell-based
Histone deacetylase [8] = experiment: Inhibition of HDAC in cisplatin resistant human CAL27 cells after 18 hrs by fluorescence assay; assay type: cell-based; conditions: cal-27
Histone deacetylase [9] = experiment: Inhibition of HDAC in cisplatin sensitive human CAL27 cells after 18 hrs by fluorescence assay; assay type: cell-based; conditions: cal-27
Histone deacetylase [10] = experiment: Inhibition of HDAC in cisplatin resistant human MDA-MB-231 cells after 18 hrs by fluorescence assay; assay type: cell-based
Histone deacetylase [11] = experiment: Inhibition of HDAC in cisplatin sensitive human MDA-MB-231 cells after 18 hrs by fluorescence assay; assay type: cell-based
KYSE-510 [12] = experiment: Cytotoxicity against cisplatin sensitive human KYSE-510 cells after 72 hrs by MTT assay; assay type: functional, cell-based; conditions: KYSE-510, 72 h
KYSE-510 [13] = experiment: Cytotoxicity against cisplatin resistant human KYSE-510 cells after 72 hrs by MTT assay; assay type: functional, cell-based; conditions: KYSE-510, 72 h
CAL-27 [14] = experiment: Cytotoxicity against cisplatin resistant human CAL27 cells after 72 hrs by MTT assay; assay type: functional, cell-based; conditions: CAL-27, 72 h
CAL-27 [15] = experiment: Cytotoxicity against cisplatin sensitive human CAL27 cells after 72 hrs by MTT assay; assay type: functional, cell-based; conditions: CAL-27, 72 h
MDA-MB-231 [16] = experiment: Cytotoxicity against cisplatin resistant human MDA-MB-231 cells after 72 hrs by MTT assay; assay type: functional, cell-based; conditions: MDA-MB-231, 72 h
MDA-MB-231 [17] = experiment: Cytotoxicity against cisplatin sensitive human MDA-MB-231 cells after 72 hrs by MTT assay; assay type: functional, cell-based; conditions: MDA-MB-231, 72 h
Procedure, shortened: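 MDA-MB-231 (parental), 10 000 cells/well, in DMEM with 15% FCS at 37 °C, 5% CO2. Compounds added 24 h after seeding for 72 h. MTT (5 mg/mL in PBS) was added, formazan dissolved in DMSO, absorbance read at 544 and 690 nm. IC50 from four-parameter logistic fit of ≥3 experiments in triplicate.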

A2780 [18] = experiment: Cytotoxicity against cisplatin resistant human A2780 cells up to 100 uM after 72 hrs by MTT assay; assay type: functional, cell-based
Procedure, shortened: (§1)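 A2780 or its cisplatin-resistant subclone A2780CisR, seeded 5000 cells/well, grown in RPMI 1640 with 10% FCS at 37 °C, 5% CO2. Compound exposure began 24 h after seeding and lasted 72 h. MTT (5 mg/mL in PBS) was added, formazan dissolved in DMSO, absorbance read at 544 and 690 nm. IC50 from four-parameter logistic fit, ≥3 experiments in triplicate.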

A2780 [19] = experiment: Cytotoxicity against human A2780 cells up to 100 uM after 72 hrs by MTT assay; assay type: functional, cell-based; procedure, shortened: as §1

| Structure (SMILES) | IC50 (Histone deacetylase [1]) | IC50 (Histone deacetylase [2]) | IC50 [4] | IC50 (A2780 [3]) | other results |
| --- | --- | --- | --- | --- | --- |
| Cc1cc(C)cc(NC(=O)NOCCCCCC(=O)NO)c1 | 4.64 µM | 5.27 µM | 5.11 µM | 2.43 µM |  |
| CC(C)c1ccc(C(=O)NOCCCCCC(=O)NO)cc1 | 0.5 µM | 0.6 µM | 4.96 µM | 4.13 µM |  |
| CC(/C=C/C(=O)NO)=C\[C@@H](C)C(=O)c1ccc(N(C)C)cc1 [TRICHOSTATIN] |  |  | 0.22 µM | 0.29 µM |  |
| O=C(CCCCCONC(=O)Nc1ccccc1)NO | 1.71 µM | 1.7 µM | 5.47 µM | 8.47 µM |  |
| O=C(CCCCCONC(=O)Nc1ccccc1)Nc1ccccc1O | 43.9 µM | 34 µM | 84.6 µM | 35 µM |  |
| Cc1cccc(C(=O)NOCCCCCC(=O)NO)c1 | 0.9 µM | 1.58 µM | 2.25 µM | 2.1 µM | IC50 (Histone deacetylase 11): 2.14 µM; IC50 (Histone deacetylase 8): 1.04 µM; IC50 [5]: 0.0269 µM; IC50 (Histone deacetylase 5): 0.00231 µM; IC50 (Histone deacetylase 4): 0.0163 µM; IC50 (Histone deacetylase 2): 1.39 µM; IC50 (Histone deacetylase 1): 0.341 µM; IC50 (Histone deacetylase [6]): 1.13 µM; IC50 (Histone deacetylase [7]): 2.62 µM; IC50 (Histone deacetylase [8]): 0.88 µM; IC50 (Histone deacetylase [9]): 1 µM; IC50 (Histone deacetylase [10]): 1.28 µM; IC50 (Histone deacetylase [11]): 1.41 µM; IC50 (KYSE-510 [12]): 8.19 µM; IC50 (KYSE-510 [13]): 8.21 µM; IC50 (CAL-27 [14]): 3.72 µM; IC50 (CAL-27 [15]): 2.97 µM; IC50 (MDA-MB-231 [16]): 3.81 µM; IC50 (MDA-MB-231 [17]): 2.79 µM |
| CC(C)c1ccc(NC(=O)NOCCCCCC(=O)NO)cc1 | 2.05 µM | 2.86 µM | 58.8 µM | 27.1 µM |  |
| Cc1ccc(NC(=O)NOCCCCCC(=O)O)cc1 |  |  | > 100 µM | > 100 µM | Activity (A2780 [18]): inactive; Activity (A2780 [19]): inactive |

More lines, main results first:

| IC50 (Histone deacetylase [1]) | IC50 (Histone deacetylase [2]) | IC50 [4] | Structure (SMILES) | IC50 (A2780 [3]) | other results |
| --- | --- | --- | --- | --- | --- |
| 4.95 µM | 5.86 µM | 42.4 µM | O=C(CCCCCONC(=O)NNc1ccccc1)NO | 34.9 µM |  |
| 1.66 µM | 2.04 µM | 9.34 µM | O=C(CCCCCONC(=O)Nc1ccc(F)cc1)NO | 9.05 µM |  |
| 1.43 µM | 1.45 µM | 10.2 µM | Cc1ccc(NC(=O)NOCCCCCC(=O)NO)cc1 | 8.05 µM |  |
| > 100 µM | > 100 µM | 73.1 µM | O=C(O)CCCCCONC(=O)Nc1ccc(F)cc1 | 67.8 µM |  |
|  |  | > 100 µM | COc1ccc(NC(=O)NOCCCCCC(=O)O)cc1 | > 100 µM | Activity (A2780 [18]): inactive; Activity (A2780 [19]): inactive |
| 3.46 µM | 4.21 µM | 5 µM | Cc1ccc(C(=O)NOCCCCCC(=O)NO)cc1 | 4.09 µM |  |
